One assay has as its system P. aeruginosa 8–97. As to the kind of experiment: Interaction study, checkerboard titration. As to conditions: antibiotic in combination with RNL (ranalexin). In kind it is cell-based, Pseudomonas aeruginosa.
The subject of a further assay is E. coli 31–97. As to the kind of experiment: Interaction study, checkerboard titration. The format is cell-based, Escherichia coli.
The next assay has as its system E. coli 7–98. As to the kind of experiment: Interaction study, checkerboard titration. In kind it is cell-based, Escherichia coli.
A further assay relates to MS S. aureus 56–96. As to the kind of experiment: Interaction study, checkerboard titration. As to conditions: antibiotic in combination with RNL (ranalexin). In kind it is cell-based, Staphylococcus aureus.
A further assay has as its system MS S. aureus 14–99. As to the kind of experiment: Interaction study, checkerboard titration. In kind it is cell-based, Staphylococcus aureus. The following applies: antibiotic in combination with RNL (ranalexin). The essentials:
(§1)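 Checkerboard titration of peptide plus clinical antibiotic against representative clinical MS S. aureus isolates in polypropylene microtiter plates. […] Mueller-Hinton broth, inoculum 5×10^5 cfu/ml, 18 h at 35°C in air. MIC is the lowest concentration inhibiting visible growth. FIC index = A/MICA + B/MICB; synergy ≤0.5.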

The subject of a further assay is MS S. aureus 15–99. As to the kind of experiment: Interaction study, checkerboard titration. In kind it is cell-based, Staphylococcus aureus. As to conditions: antibiotic in combination with RNL (ranalexin). The essentials:
as §1

A further assay relates to MS S. aureus 21–99. As to the kind of experiment: Interaction study, checkerboard titration. In kind it is cell-based, Staphylococcus aureus. As to conditions: antibiotic in combination with RNL (ranalexin).
Another assay relates to E. coli ATCC 25922. As to the kind of experiment: Interaction study, checkerboard titration. In kind it is cell-based, Escherichia coli. The following applies: antibiotic in combination with RNL (ranalexin).
The test system of a further assay is P. aeruginosa. The following applies: at 2 mg/l, in vitro, cited from earlier work; for effect on P. aeruginosa at 48 h: incubation continued for 48 h.
Setting [1] is: antibiotic in combination with MG II (magainin II).
The mark [2] stands for this setting: antibiotic in combination with RNL (ranalexin).

`CC(C)(O/N=C(\C(=O)N[C@@H]1C(=O)N2C(C(=O)[O-])=C(C[n+]3ccccc3)CS[C@H]12)c1csc(N)n1)C(=O)O` [CAZ, ceftazidime]: the FIC index with P. aeruginosa 8–97 is on record as 1.500; in the assay with E. coli 31–97 (setting [1]), 0.187; in the assay with E. coli 7–98 (setting [1]), 0.312.

With `CC[C@H]1OC(=O)[C@H](C)[C@@H](O[C@H]2C[C@@](C)(OC)[C@@H](O)[C@H](C)O2)[C@H](C)[C@@H](O[C@@H]2O[C@H](C)C[C@H](N(C)C)[C@H]2O)[C@](C)(OC)C[C@@H](C)C(=O)[C@H](C)[C@@H](O)[C@]1(C)O` [CLR, clarithromycin], the FIC index in the assay on MS S. aureus 56–96 was 0.312; in the assay with MS S. aureus 14–99, 0.250; with MS S. aureus 15–99, 0.187; in the assay with MS S. aureus 21–99, 0.250; with P. aeruginosa 8–97 it was 0.375; in the assay on E. coli ATCC 25922 it was 0.375. Further, the FIC index is listed as 1.500 in the assay with E. coli 31–97 (setting [1]), 0.312 in the assay with E. coli 31–97 (setting [2]), 1.500 in the assay with E. coli 7–98 (setting [1]) and 0.312 with E. coli 7–98 (setting [2]). The “effect on P. aeruginosa cell growth at 24 h” value with P. aeruginosa was “no effect on cell growth”. Also, the “effect on P. aeruginosa at 48 h” value with P. aeruginosa is “bactericidal”.

On to `CO/N=C(\C(=O)N[C@@H]1C(=O)N2C(C(=O)O)=C(CSc3nc(=O)c(=O)[nH]n3C)CS[C@H]12)c1csc(N)n1` [CRO, ceftriaxone], for which the FIC index in the assay on MS S. aureus 56–96 stood at 1.500; with MS S. aureus 14–99 it was 1.000; in the assay with MS S. aureus 15–99, 1.250; in the assay with MS S. aureus 21–99 it was 1.500; in the assay with P. aeruginosa 8–97, 0.750; with E. coli ATCC 25922 it was 1.000. Further, the FIC index in the assay on E. coli 31–97 (setting [1]) came to 0.312; in the assay on E. coli 31–97 (setting [2]), 1.250; in the assay on E. coli 7–98 (setting [1]) it was 0.250; in the assay with E. coli 7–98 (setting [2]), 1.250.

`C[C@H]1c2cccc(O)c2C(=O)C2=C(O)[C@]3(O)C(=O)C(C(N)=O)=C(O)[C@@H](N(C)C)[C@@H]3[C@@H](O)[C@@H]21` [D, doxycycline]: the FIC index was 0.312 with MS S. aureus 56–96; 0.312 in the assay with MS S. aureus 14–99; 0.250 in the assay with MS S. aureus 15–99; 0.187 in the assay with MS S. aureus 21–99; 0.312 with P. aeruginosa 8–97; 0.312 in the assay on E. coli ATCC 25922. Besides, the FIC index in the assay with E. coli 31–97 (setting [1]) was 1.250; in the assay with E. coli 31–97 (setting [2]), 0.375; with E. coli 7–98 (setting [1]), 2.000; in the assay on E. coli 7–98 (setting [2]), 0.312.

As for `C[C@@H](O)[C@H]1C(=O)N2C(C(=O)O)=C(S[C@@H]3CN[C@H](C(=O)N(C)C)C3)[C@H](C)[C@H]12` [MEM, meropenem], the FIC index in the assay with MS S. aureus 56–96 is reported as 1.250; in the assay on MS S. aureus 14–99 it was 1.250; in the assay with MS S. aureus 15–99, 1.500; in the assay with MS S. aureus 21–99, 1.500; with P. aeruginosa 8–97, 1.000; with E. coli ATCC 25922 it was 0.750. For the same compound, the FIC index in the assay with E. coli 31–97 (setting [1]) amounted to 0.375; with E. coli 31–97 (setting [2]), 1.000; in the assay on E. coli 7–98 (setting [1]) it was 0.375; in the assay with E. coli 7–98 (setting [2]), 1.500.

With `CCN1CCN(C(=O)N[C@@H](C(=O)N[C@@H]2C(=O)N3[C@@H]2SC(C)(C)[C@@H]3C(=O)O)c2ccccc2)C(=O)C1=O` [PIP, piperacillin], the FIC index in the assay on P. aeruginosa 8–97 turned out to be 1.000; with E. coli ATCC 25922, 0.750; in the assay with E. coli 31–97 (setting [1]), 0.312; in the assay on E. coli 31–97 (setting [2]), 1.250; in the assay with E. coli 7–98 (setting [1]) it was 0.250; with E. coli 7–98 (setting [2]), 1.000.

Take `CC[C@H]1OC(=O)[C@H](C)[C@@H](O[C@H]2C[C@@](C)(OC)[C@@H](O)[C@H](C)O2)[C@H](C)[C@@H](O[C@@H]2O[C@H](C)C[C@H](N(C)C)[C@H]2O)[C@](C)(O)C[C@@H](C)C(=O)[C@H](C)[C@@H](O)[C@]1(C)O` [erythromycin]: in the assay with P. aeruginosa, the “effect on P. aeruginosa cell growth at 24 h” value is recorded as “no effect on cell growth” and the “effect on P. aeruginosa at 48 h” value is recorded as “bactericidal”.

On to amoxicillin-clavulanate [AMC], for which the FIC index with MS S. aureus 14–99 worked out at 1.000; in the assay on MS S. aureus 15–99 it was 1.500; with P. aeruginosa 8–97, 1.000; in the assay with E. coli ATCC 25922 it was 1.500; in the assay with E. coli 31–97 (setting [1]), 0.312; in the assay on E. coli 7–98 (setting [1]), 0.187. The FIC index in the assay on E. coli 7–98 (setting [2]) was 1.000.

In the case of polymyxin E [POL-E], the FIC index is given as 0.250 in the assay on P. aeruginosa 8–97; 0.187 with E. coli ATCC 25922; 1.500 in the assay with E. coli 31–97 (setting [1]); 0.250 in the assay with E. coli 31–97 (setting [2]); 0.312 with E. coli 7–98 (setting [2]).

The values above are taken from paper PMC3797290 (Experimental and Therapeutic Medicine, 2013).
